From ChEMBL document CHEMBL3393035, “Novel agonists of benzodiazepine receptors: design, synthesis, binding assay and pharmacological evaluation of 1,2,4-triazolo[1,5-a]pyrimidinone and 3-amino-1,2,4-triazole derivatives” (Bioorg Med Chem, 2015) come the findings set out here.

Data set [1] in a line: Displacement of [3H]-flumazenil from benzodiazepine receptor in Sprague-Dawley rat brain cortical membranes incubated for 35 mins. In outline:
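Rat cortex membranes: homogenized in ice-cold 30 mM Tris-HCl pH 7.4, washed by repeated centrifugation at 4°C, 37°C 30 min preincubation, stored -20°C. 100 µg membrane protein in 50 mM Tris-HCl pH 7.4 with 8.6×10^-5 nmol [3H]-flumazenil plus increasing competitor, 0.5 mL, 30°C 35 min; stopped by centrifugation. NSB with 100 µM diazepam; triplicates; IC50 by nonlinear regression.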

Data set [2] has as its system Mus musculus. Description: Anticonvulsant activity in ip dosed NMRI mouse assessed as reduction in PTZ-induced lethal convulsion dosed 30 mins before PTZ injection and measured 30 mins post PTZ challenge. It counts as functional. The essentials: (§1)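 Male NMRI mice (18-22 g) were given drug i.p. at 5 ml/kg in DMSO:water (1:10), 30 min before PTZ 100 mg/kg i.p. (in water). Mice were watched for 30 min after PTZ and deaths were counted.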

In data set [3] the test system is Mus musculus. The experiment in a line: Anticonvulsant activity in ip dosed NMRI mouse assessed as reduction in MES-induced seizures by measuring occurrence of hind limb tonic extensions dosed 30 mins before MES injection and measured 30 mins post MES challenge. The data set is classed as functional. As to conditions: Hindlimb. The essentials:
(§2)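 Male NMRI mice (18-22 g) were given drug i.p. at 5 ml/kg in DMSO:water (1:10), 30 min before maximal electroshock (60 Hz, 37.2 mA, 0.25 s). The read-out was occurrence of hind limb tonic extension.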

The subject of data set [4] is Mus musculus. The experiment in a line: Hypnotic effect in NMRI albino mouse assessed as potentiation of pentobarbital sleeping time by measuring duration of loss of righting reflex at 1 mg/kg, ip dosed 30 mins before pentobarbital challenge. It counts as functional, organism-based. Set-up: dose 1 mg/kg. The essentials:
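Male NMRI mice (18-22 g), n=8 per group, received diazepam i.p. in DMSO:water (1:10), 5 ml/kg. Pentobarbital 65 mg/kg i.p. followed 30 min later. Sleep time was the duration of loss of righting reflex; mice were kept on an electric blanket against hypothermia. Data are mean + SEM.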

The test system of data set [5] is Mus musculus. The experiment in a line: Anticonvulsant activity in ip dosed NMRI mouse assessed as reduction in PTZ-induced lethal convulsion dosed 30 mins before PTZ injection and co-treated with BZD antagonist flumazenil and measured 30 mins post PTZ challenge. It counts as functional, organism-based. In outline:
as §1

Data set [6] concerns Mus musculus. Description: Anticonvulsant activity in ip dosed NMRI mouse assessed as reduction in MES-induced seizures by measuring occurrence of hind limb tonic extensions dosed 30 mins before MES injection and co-treated with 10 mg/kg BZD antagonist flumazenil and measured 30 mins post MES challenge. It counts as functional, organism-based. Set-up: dose 10 mg/kg. The note with it: Hindlimb. The essentials:
as §2

For data set [7], the system named is Mus musculus. Description: Toxicity in NMRI albino mouse at 150 mg/kg, ip assessed as induction hypnosis measured after 24 hrs post dose. It counts as organism-based. Set-up: dose 150 mg/kg, route intraperitoneal. The note with it: in vivo. The essentials:
(§3)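 Ten randomly selected male NMRI mice given single i.p. doses of 50 or 150 mg/kg in DMSO:water 1:10 (5 ml/kg), then observed for 24 h for toxic reactions, sedation and hypnosis.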

Data set [8] relates to Mus musculus. The experiment in a line: Hypnotic effect in NMRI albino mouse assessed as potentiation of pentobarbital sleeping time by measuring duration of loss of righting reflex at 0.625 mg/kg, ip dosed 30 mins before pentobarbital challenge. It counts as functional, organism-based. Set-up: dose 0.625 mg/kg. The essentials:
(§4)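 Male NMRI mice, 18-22 g, 12 weeks old. Test agent and flumazenil (10 mg/kg) in DMSO:water 1:10, 5 ml/kg i.p., 30 min before pentobarbital 65 mg/kg i.p. (in water). Sleep time is the duration of loss of righting reflex. Mice kept on an electric blanket to prevent hypothermia. n=8 per group, mean + SEM.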

For data set [9], the system named is Mus musculus. The experiment in a line: Toxicity in NMRI albino mouse at 50 mg/kg, ip assessed as induction hypnosis measured after 24 hrs post dose. It counts as organism-based. Set-up: dose 50 mg/kg, route intraperitoneal. The note with it: in vivo. In outline:
as §3

The test system of data set [10] is Mus musculus. Description: Toxicity in NMRI albino mouse at 150 mg/kg, ip assessed as induction of toxic reactions measured after 24 hrs post dose. The data set is classed as organism-based. Set-up: dose 150 mg/kg, route intraperitoneal. As to conditions: in vivo. The essentials:
as §3

Data set [11] deals with Mus musculus. Description: Hypnotic effect in NMRI albino mouse assessed as potentiation of pentobarbital sleeping time by measuring duration of loss of righting reflex at 1.25 to 5 mg/kg, ip co-treated with 10 mg/kg BZD receptor antagonist flumazenil. The data set is classed as functional, organism-based. The essentials: as §4
The subject of data set [12] is Mus musculus. Description: Toxicity in NMRI albino mouse at 50 mg/kg, ip assessed as induction of toxic reactions measured after 24 hrs post dose. It counts as organism-based. Set-up: dose 50 mg/kg, route intraperitoneal. The note with it: in vivo. The essentials: as §3
Data set [13] concerns Mus musculus. Description: Toxicity in NMRI albino mouse at 150 mg/kg, ip assessed as induction sedation measured after 24 hrs post dose. It counts as organism-based. Set-up: dose 150 mg/kg, route intraperitoneal. The note with it: in vivo. The essentials: as §3
For data set [14], the system named is Mus musculus. Description: Hypnotic effect in NMRI albino mouse assessed as potentiation of pentobarbital sleeping time by measuring duration of loss of righting reflex dosed intraperitoneally 30 mins before pentobarbital challenge. The data set is classed as functional. In outline: as §4
The subject of data set [15] is Mus musculus. The experiment in a line: Induction of anterograde amnesia in NMRI albino mouse assessed as reduction in latency to enter dark compartment at 0.325 to 2.5 mg/kg, ip by passive avoidance test. It counts as functional, organism-based. The essentials: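 Male NMRI mice (18-22 g) dosed i.p. in DMSO:water 1:10 (5 ml/kg), 30 min before the test; midazolam 1 mg/kg i.p. in water as reference. On the testing day, 24 h after training, each mouse is placed in the lit compartment and latency to enter the dark compartment is recorded. n=8 per group, mean + SEM.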

For data set [16], the system named is Mus musculus. Description: Toxicity in NMRI albino mouse at 50 mg/kg, ip assessed as induction sedation measured after 24 hrs post dose. The data set is classed as organism-based. Set-up: dose 50 mg/kg, route intraperitoneal. The note with it: in vivo. In outline:
as §3

Data set [17] concerns Mus musculus. The experiment in a line: Induction of anterograde amnesia in NMRI albino mouse assessed as reduction in latency to enter dark compartment at 1 mg/kg, ip by passive avoidance test. Set-up: dose 1 mg/kg. The data set is classed as functional, organism-based. The essentials:
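Male NMRI mice (18-22 g), n=8 per group, received midazolam i.p. in distilled water, 5 ml/kg. In the passive avoidance test, mice were placed in the lit compartment on the testing day, 24 h later, and latency to enter the dark compartment was recorded. Data are mean + SEM.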

Calls of active or inactive are those of the source. The calls are words filed in the database; no cut-off is given here.

Usually IC50 stands for the concentration that gives 50% inhibition. In general, Ki refers to a measure of affinity in units of concentration, obtained from inhibition or displacement. For orientation: ED50 means the dose that gives a 50% effect, or the effect in half of the subjects.

For `Cc1cc(=O)n2nc(-c3ccccc3)n(Cc3ccc(F)cc3)c2n1`, in data set [1], the half-inhibitory concentration (IC50) stood at 1.59 nM and the inhibition constant Ki stood at 0.97 nM.

In [1], `Cc1cc(=O)n2nc(-c3ccccc3)n(Cc3ccccc3)c2n1` yielded an IC50 of 2.39 nM and a Ki of 1.46 nM.

In [1], `Nc1nnc(-c2ccccc2)n1Cc1ccccc1` registered an IC50 of 0.87 nM and an inhibition constant (Ki) of 0.53 nM.

With `CN1C(=O)CN=C(c2ccccc2)c2cc(Cl)ccc21` [DIAZEPAM], the ED50 was found to be 0.75 mg/kg in data set [2] and 0.74 mg/kg in data set [3]. This compound also registered an IC50 in data set [1] of 2.5 nM. Besides, the inhibitory constant (Ki) in [1] is 1.53 nM. Also, the result in data set [4] was Active. Besides, the result in data set [5] and in data set [6] was inactive.

For the compound `Nc1nnc(-c2ccccc2)n1Cc1ccc(F)cc1`, in data set [1], the IC50 came to 4.45 nM and the affinity, expressed as Ki, was 2.73 nM.

For `Cc1cc(=O)n2nc(-c3ccccc3)n(Cc3ccccc3Cl)c2n1`, the Activity entry was “Toxic” in data set [7]; “Toxic” in [9]; “Non-toxic” in [10]; “Non-toxic” in [12]; “Toxic” in data set [13]; “Dose-dependent effect” in data set [14]. Besides, the Activity result in data set [16] is “Toxic”. Also, the figures for the 50% effective dose (ED50) in data set [2], in data set [3] and in [14] (ip) were 56.6 mg/kg, 15 mg/kg and 5 mg/kg, respectively. Further, the outcome in data set [8], in [11], in [5] and in [6] was inactive. In data set [1], this compound displayed an IC50 of 0.68 nM. The compound further displayed an inhibition constant Ki in [1] of 0.42 nM. The result in [15] was Active.

In data set [1], `Nc1nnc(-c2ccccc2)n1Cc1ccccc1Cl` yielded an IC50 of 2.24 nM and an inhibition constant Ki of 1.37 nM.

As for `Cc1ncc2n1-c1ccc(Cl)cc1C(c1ccccc1F)=NC2`, in data set [17], the result was Active.
